CSN deneddyl inh: CSN deneddylation inhibition; Purified CSN, SCF-Nedd8-OG deneddylation, fluorescence polarization; Q92905; inhibition, % at 12.5 µM; 0.38% of 360,000 active;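 active = pattern-corrected inhibition above about 35%, with an unprinted fluorescence ratio check between 0.5 and 1.5, limit read from the data, passing the limit was not always enough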;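 note: 0% = enzyme with substrate and 100% = substrate without enzyme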
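assay system = purified human Csn5 enzyme expressed in HEK293T cells | amount = 0.24 nM enzyme | buffer or medium = Tris/NaCl/DTT buffer, pH 7.5 | reagent = 10 nM SCFSkp2-Nedd8OG | compound = one concentration, 12.5 µM, 0.25% DMSO | times = 90 min reaction at room temperature | signal = FP | read-out basis = % inhibition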
Scp-1 inhibitor: blocks human Scp-1 phosphatase activity. Q9GZU7. Recombinant Scp1, phosphopeptide, malachite green phosphate absorbance. inhibition, % at 20 µM. 0.88% of 340,000 active. AID 493091;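 active = inhibition above about 50% at 20 µM, limit read from the data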;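 note: plate controls were DMSO wells with enzyme for no effect and wells lacking enzyme for full effect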
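System: truncated SCP-1 phosphatase (76-261aa); medium: Tris acetate buffer pH 5.5 with MgCl2 and Tween-20; incubation: 45 min room-temperature reaction, 5 min colour, 30 min stabiliser; compound: single 20 µM dose, 1% DMSO; reagent: Phosphorylated 17-residue peptide substrate; read-out: % inhibition at 20 µM; technique: colorimetric free-phosphate detection, absorbance 630 nm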
STEP block: inhibitors of human striatal-enriched phosphatase STEP; inhibition, % at 20 µM; AID 588621; recombinant STEP, OMFP fluorogenic substrate, fluorescence; 0.25% of 360,000 active; P54829;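 active = inhibition at 20 µM, scaled per plate between control wells, above about 37%, limit read from the data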;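 note: 0% = DMSO with enzyme and substrate and 100% = substrate only without enzyme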
Target sequence (P54829 whole entry, looked up): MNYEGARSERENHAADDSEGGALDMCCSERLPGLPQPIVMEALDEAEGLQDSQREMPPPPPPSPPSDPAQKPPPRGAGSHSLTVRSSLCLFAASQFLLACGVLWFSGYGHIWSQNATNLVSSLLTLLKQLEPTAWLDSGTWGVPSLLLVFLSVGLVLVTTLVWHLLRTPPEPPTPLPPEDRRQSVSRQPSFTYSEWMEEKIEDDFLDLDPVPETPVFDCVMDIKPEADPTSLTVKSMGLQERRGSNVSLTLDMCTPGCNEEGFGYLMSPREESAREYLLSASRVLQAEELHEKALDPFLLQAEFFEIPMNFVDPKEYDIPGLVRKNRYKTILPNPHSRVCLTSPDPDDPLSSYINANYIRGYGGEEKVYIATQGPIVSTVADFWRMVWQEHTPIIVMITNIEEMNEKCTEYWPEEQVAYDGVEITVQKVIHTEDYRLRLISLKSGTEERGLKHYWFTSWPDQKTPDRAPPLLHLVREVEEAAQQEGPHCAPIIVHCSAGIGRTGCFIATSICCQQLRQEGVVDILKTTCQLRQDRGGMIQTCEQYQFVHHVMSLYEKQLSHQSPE
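medium = Bis-Tris buffer pH 6.0, 2.5 mM DTT, 0.005% Tween 20 | test system = STEP (striatal-enriched tyrosine phosphatase) enzyme, cell-free | measure = normalized % inhibition | compound dosing = 20 µM, 1% DMSO | also added = 25 µM OMFP | schedule = reaction 20 min, ambient temperature | measured by = fluorescence read at 480 nm ex / 540 nm em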
DNMT1 inh: inhibitors of human DNMT1; P26358; DNMT1 molecular beacon, Hinp1I cleavage, fluorescence; inhibition (reported as % activation of signal), % at 10 µM; 0.83% of 360,000 active; AID 588458; in the data active = inhibition above about 50%
LMPTP inh: blocks human LMPTP phosphatase; P24666; recombinant LMPTP-A, OMFP fluorogenic substrate, fluorescence intensity; inhibition, % at 20 µM; 0.22% of 360,000 active; AID 651560;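 active = compounds that cut the enzyme signal by at least half of the control window in the single-dose screen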;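 note: plate controls were DMSO wells with enzyme plus substrate for no effect and substrate without enzyme for full effect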
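Buffer or medium: Bis-Tris pH 6.0, DTT, detergent; Assay system: LMPTP-A enzyme; Quantity: 0.625 nM enzyme; Detection: endpoint fluorescence intensity; Times: 50 min dark incubation at room temperature; Controls: substrate-only low control, DMSO enzyme-plus-substrate high control; Doses: single 20 µM dose; Read-out: percent inhibition versus substrate-only and uninhibited controls; Reagent: 400 µM OMFP.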
SUMO1 PPI mod: alters human SUMO1 binding to SIM partners. AID 602429. inhibition, % at 20 µM. SUMO1 binding to a labelled peptide, TR-FRET, 1 h. P63165. 0.33% of 360,000 active; in the data active = inhibition above about 37%
Target sequence (P63165 whole entry, looked up): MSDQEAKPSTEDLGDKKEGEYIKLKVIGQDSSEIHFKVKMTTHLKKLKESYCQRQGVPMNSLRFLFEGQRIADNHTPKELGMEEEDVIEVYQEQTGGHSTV
Scp1 confirm: Scp-1 (human) inhibition, single-dose confirmed; recombinant SCP-1 catalytic domain, phosphate release, malachite green absorbance; inhibition, % at 20 µM; 61% of 2,500 active; shares compounds with Scp-1 inhibitor; AID 540281;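 note: plate controls were DMSO with enzyme for no effect and buffer wells lacking enzyme for full effect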
Scp-1 MG ctr: counter-screen for Scp-1 inhibitors: colorimetric interference; shares compounds with Scp-1 inhibitor; Colorimetric interference counterscreen, malachite green absorbance 630 nm; apparent inhibition (interference), % at 20 µM; 2,500 tested, under 10 active; AID 540313;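 note: compounds added after enzyme reaction finished so only phosphate colour detection is probed; plate controls were DMSO wells with completed Scp-1 reaction for no effect and substrate wells lacking enzyme for full effect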
Scp1 DSF: Scp-1 (human) binding by thermal shift. shares compounds with Scp-1 inhibitor. Recombinant SCP1, Sypro Orange thermal shift Tm. thermal shift relative to vanadate control, % at 40 µM. 25% of 1,500 active;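 active = substances whose mean melting-temperature shift, as a percentage of the reference inhibitor's shift, reaches about 5.3%, limit read from the data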;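 note: 0% = Tm of DMSO wells and 100% = Tm with sodium orthovanadate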
Beacon interf DR: shows spectral interference in the DNMT1 beacon assay | shares compounds with DNMT1 inh | 200 tested, under 10 active | molecular beacon fluorescence, spectral interference counter-screen | IC50, µM; call rule not given here
DNMT1 inh conf: DNMT1 inhibition confirmation, single concentration. inhibition, % at 10 µM. AID 602385. shares compounds with DNMT1 inh. DNMT1 molecular beacon HinP1I cleavage, fluorescence. 8% of 2,300 active;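 active = average inhibition of at least 30% in the single-concentration confirmation test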
Beacon interf: counter-screen for DNMT1 inhibitors: spectral interference. activation (fluorescence interference), % at 10 µM. 1% of 2,300 active. shares compounds with DNMT1 inh. AID 602387. DNMT1 molecular beacon spectral interference counterscreen, fluorescence 485/520;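 active = activation of at least 30% at 10 µM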;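 note: DNMT1 catalytic domain with a HinP1I cleavage step and a FAM/dabcyl DNA beacon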
Numbers without * were called inactive. Compounds with a hit are over-represented: about 1.9% of the library has one in this group of screens.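 Rule for the calls, unless noted: active = inhibition of at least 30% at 20 µM; inactive = the rest.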

O=C(CCS(=O)(=O)c1ccc(Br)cc1)NCc1cccs1 was read as CSN deneddyl inh 1, Scp-1 inhibitor 87*, STEP block 1, DNMT1 inh 59*, LMPTP inh -1, SUMO1 PPI mod 5, Scp1 confirm 68*, Scp-1 MG ctr -10, Scp1 DSF -13, DNMT1 inh conf 3 and Beacon interf 1.
`O=C(CCCN1C(=O)/C(=C\c2ccccc2)SC1=S)Nc1ccc(C(=O)O)cc1` gave CSN deneddyl inh 14, Scp-1 inhibitor 1, STEP block 1, DNMT1 inh 1, LMPTP inh 2 and SUMO1 PPI mod -23.
`O=C(NCc1ccccc1OC(F)(F)F)C1CCC(=O)N(Cc2cccc(F)c2)C1` (stereo not drawn) gave CSN deneddyl inh 2, Scp-1 inhibitor -10, STEP block -3, DNMT1 inh 0, LMPTP inh -1 and SUMO1 PPI mod 5.
Screening COc1cccc(N2[C@@H](CC(=O)O)c3ccccc3S2(=O)=O)c1 returned CSN deneddyl inh -6, Scp-1 inhibitor -3, STEP block -1, DNMT1 inh 1, LMPTP inh -1 and SUMO1 PPI mod -2.
`COc1cc(OC)cc(C(=O)OCC(=O)Nc2nnc(-c3ccccc3)o2)c1` gave CSN deneddyl inh 0, Scp-1 inhibitor -11, STEP block 4, DNMT1 inh 0, LMPTP inh 0 and SUMO1 PPI mod 3.
Cc1ccc(S(=O)(=O)N(CC(=O)O)Cc2ccco2)cc1 was read as CSN deneddyl inh 24, Scp-1 inhibitor 93*, STEP block 5, DNMT1 inh 76*, LMPTP inh 9, SUMO1 PPI mod 6, Scp1 confirm 61*, Scp-1 MG ctr -20, Scp1 DSF 0, DNMT1 inh conf 7 and Beacon interf -1.
O=C(CSc1nnc(-c2ccc(C(F)(F)F)cn2)s1)c1ccc(Cl)cc1 was read as CSN deneddyl inh 1, Scp-1 inhibitor -6, STEP block 2, DNMT1 inh 7, LMPTP inh -1 and SUMO1 PPI mod -6.
For CCC(=O)c1ccc(OCC(=O)OCC(=O)N2c3ccccc3NC(=O)C2(C)C)cc1 the results were CSN deneddyl inh -7, Scp-1 inhibitor 9, STEP block 5, DNMT1 inh 9, LMPTP inh 1 and SUMO1 PPI mod 12.
CCn1c(SCC(=O)O)nc2sc3c(c2c1=O)CCC3 was read as CSN deneddyl inh 20, Scp-1 inhibitor 73*, STEP block 26, DNMT1 inh 71*, LMPTP inh 10, SUMO1 PPI mod 11, Scp1 confirm 50*, Scp-1 MG ctr -19, Scp1 DSF -3, DNMT1 inh conf 4 and Beacon interf -2.
For O=C(N/N=C/c1ccc(-c2ccccc2C(=O)O)o1)c1cccs1 the results were CSN deneddyl inh 17, Scp-1 inhibitor 52*, STEP block 5, DNMT1 inh 63*, LMPTP inh 4, SUMO1 PPI mod 25, Scp1 confirm 71*, Scp-1 MG ctr -6, Scp1 DSF 6.5*, DNMT1 inh conf 9 and Beacon interf 0.
For c1ccc(-c2cc(-c3nn4c(-c5ccco5)nnc4s3)c3ccccc3n2)cc1 the results were CSN deneddyl inh 18, Scp-1 inhibitor 92*, STEP block 8, DNMT1 inh 55*, LMPTP inh 3, SUMO1 PPI mod 18, Scp1 confirm 43*, Scp-1 MG ctr -1, Scp1 DSF 7.3*, DNMT1 inh conf 4 and Beacon interf -3.
For COc1ccc(N2Cc3cccc(C(=O)O)c3C2=O)cc1 the results were CSN deneddyl inh 32, Scp-1 inhibitor 82*, STEP block 6, DNMT1 inh 87*, LMPTP inh 7, SUMO1 PPI mod 16, Scp1 confirm 71*, Scp-1 MG ctr -10, Scp1 DSF 0, DNMT1 inh conf 15 and Beacon interf -1.
`CCc1sc(NC(=O)c2cc3ccccc3oc2=O)nc1-c1cccs1` gave CSN deneddyl inh 4, Scp-1 inhibitor -5, STEP block -4, DNMT1 inh 12, LMPTP inh -2 and SUMO1 PPI mod 1.
COc1ccc(NC(=O)CN(C)C(=O)c2cc(-c3ccco3)nc3ccccc23)cc1 was read as CSN deneddyl inh 46, Scp-1 inhibitor 73*, STEP block 10, DNMT1 inh 99*, LMPTP inh 45, SUMO1 PPI mod 10, Scp1 confirm 61*, Scp-1 MG ctr -18, Scp1 DSF 7.4*, Beacon interf DR >99, DNMT1 inh conf 23 and Beacon interf -3.
For O=C(NC1CCC(O)CC1)c1cc(-c2ccco2)nc2ccccc12 (stereo not drawn) the results were CSN deneddyl inh 13, Scp-1 inhibitor 51*, STEP block 2, DNMT1 inh 57*, LMPTP inh 10, SUMO1 PPI mod 0, Scp1 confirm 57*, Scp-1 MG ctr -13, Scp1 DSF 5, DNMT1 inh conf 13 and Beacon interf 3.
Screening O=C(CCNC(=O)c1ccc([N+](=O)[O-])cc1)Nc1ccc(F)cc1 returned CSN deneddyl inh -2, Scp-1 inhibitor -5, STEP block -2, DNMT1 inh -1, LMPTP inh -1 and SUMO1 PPI mod -27.
Screening CCC(NC(=O)Cn1cnc2c(=O)n(C)c(=O)n(C)c21)c1ccccc1 (stereo not drawn) returned CSN deneddyl inh -8, Scp-1 inhibitor 0, STEP block 1, DNMT1 inh 1, LMPTP inh -1, SUMO1 PPI mod 1, Scp1 confirm -8 and Scp-1 MG ctr -11.

High-throughput results (PubChem BioAssay)
